The source made the active and inactive calls. The rule behind the calls is not given here.
Key:
[1] = target: T1, C-X-C chemokine receptor type 3 (Homo sapiens, UniProt P49682); assay: Displacement of [125I]CXCL10 from CXCR3 expressed in HEK293 cells; format: cell-based
T1 sequence (P49682 whole entry): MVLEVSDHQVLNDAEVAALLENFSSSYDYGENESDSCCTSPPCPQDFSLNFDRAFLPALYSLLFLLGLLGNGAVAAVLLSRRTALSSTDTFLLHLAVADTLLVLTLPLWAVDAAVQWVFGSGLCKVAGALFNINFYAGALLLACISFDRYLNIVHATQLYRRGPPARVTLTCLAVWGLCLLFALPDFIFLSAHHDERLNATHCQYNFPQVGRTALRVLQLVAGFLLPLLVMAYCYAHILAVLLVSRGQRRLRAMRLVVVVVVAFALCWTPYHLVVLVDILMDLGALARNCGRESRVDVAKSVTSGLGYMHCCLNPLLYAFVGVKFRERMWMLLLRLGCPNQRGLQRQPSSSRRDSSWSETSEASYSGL
In short: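 Competition binding against [125I]CXCL10 using membranes from HEK293 cells stably expressing CXCR3. Affinities reported as pKi; mean ± SEM of at least three independent experiments.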

[2] = target: T2, C-X-C chemokine receptor type 3 (Homo sapiens) (UniProt P49682); assay: Agonist activity at CXCR3 expressed in HEK293 cells by [35S]GTPgamma binding assay relative to CXCL11; format: functional, cell-based
T2 sequence (whole entry): T1 sequence (P49682 whole entry)
In short: (§1)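 Membranes (5 μg/well) from HEK293 cells stably expressing CXCR3, incubated with CXCL11 or ligands. Buffer 50 mM HEPES, 10 mM MgCl2, 100 mM NaCl, pH 7.2, with 3 μM GDP and 300 pM [35S]GTPγS, 1 h at room temperature. Filtered on GF/B, incorporated label counted. Response normalized to CXCL11 (α = 1) to give relative efficacy; mean ± SEM of ≥3 independent experiments.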

[3] = target: T1, C-X-C chemokine receptor type 3; assay: Agonist activity at CXCR3 expressed in HEK293 cells by [35S]GTPgamma binding assay; format: functional, cell-based; in short: as §1
[4] = target: T2, C-X-C chemokine receptor type 3 (Homo sapiens); assay: Agonist activity at CXCR3 expressed in HEK293 cells by CRE-luciferase reporter gene assay; format: functional, cell-based
In short: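 HEK293 cells stably expressing CXCR3, transfected with a CRE-luciferase reporter plasmid. Medium swapped for serum-free medium with 0.05% BSA plus ligands for 5 h. Then replaced by luciferin substrate solution (Tris-phosphate pH 7.8, glycerol, Triton X-100, DTT, MgCl2, 825 μM ATP, beetle luciferin) and luminescence read.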

[5] = target: T2, C-X-C chemokine receptor type 3 (Homo sapiens); assay: Agonist activity at CXCR3 expressed in HEK293 cells in presence of CXCR3 antagonist (R)-N-(1-(3-(4-ethoxyphenyl)-4-oxo-3,4-dihydropyrido[2,3-d]pyrimidin-2-yl)ethyl)-2-(4-fluoro-3-(trifluoromethyl)phenyl)-N-(pyridin-3-ylmethyl)acetamide by [35S]GTPgamma binding assay; format: functional, cell-based
In short: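 [35S]GTPγS incorporation on membranes (5 μg/well) of HEK293 cells stably expressing CXCR3. Buffer 50 mM HEPES, 10 mM MgCl2, 100 mM NaCl, pH 7.2, 3 μM GDP, 300 pM [35S]GTPγS, 1 h at room temperature. In antagonist mode, antagonist added 30 min before [35S]GTPγS. Read by filtration and counting.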

Structure (SMILES) | Ki [1] [nM] | Ratio [2] | EC50 [3] [nM] | Activity [4] | Activity [5]
CC1(C)[C@H]2CC=C(C[N+](C)(C)Cc3ccc(-c4ccccc4F)cc3)[C@@H]1C2 | 501 | 0.2 | 1260 |  | 
CC1(C)[C@H]2CC=C(C[N+](C)(C)Cc3ccc(-c4ccccc4)c(Cl)c3)[C@@H]1C2 | 631 | 0.06 |  |  | 
CC1(C)[C@H]2CC=C(C[N+](C)(C)Cc3ccc4c(c3)Cc3ccccc3-4)[C@@H]1C2 | 398 | 0.03 |  |  | 
CC1(C)[C@H]2CC=C(C[N+](C)(C)Cc3ccc(-c4c(Cl)cccc4Cl)cc3)[C@@H]1C2 | 398 | 0.42 | 2000 |  | 
CC1(C)[C@H]2CC[C@@H](C[N+](C)(C)Cc3ccc(-c4cccc(Cl)c4)cc3)[C@@H]1C2 | 501 | 0.07 |  |  | 
NCCCC[C@H](NC(=O)[C@@H]1Cc2ccccc2CN1C(=O)CCC(=O)c1ccccc1)C(=O)NCC(c1ccccc1)c1ccccc1 | 39.8 | 0.96 |  |  | 
CC1(C)[C@H]2CC=C(C[N+](C)(C)Cc3ccc(-c4ccccc4Cl)c(Cl)c3)[C@@H]1C2 | 200 | 0.3 | 794 |  | 
COc1ccccc1-c1ccc(C[N+](C)(C)CC2=CC[C@H]3C[C@@H]2C3(C)C)cc1 | 158 | 0.36 | 12600 |  | 
CC1(C)[C@H]2CC=C(C[N+](C)(C)Cc3ccc(-c4cccc(Cl)c4Cl)cc3)[C@@H]1C2 | 398 | 0.31 | 631 |  | 
CC1(C)[C@H]2CC=C(C[N+](C)(C)Cc3ccc(Cl)cc3)[C@@H]1C2 |  | 0.02 |  |  | 
CC1(C)[C@H]2CC=C(C[N+](C)(C)Cc3ccccc3)[C@@H]1C2 | 2510 | 0.04 |  |  | 
CC1(C)[C@H]2CC=C(C[N+](C)(C)Cc3ccc(-c4cc(Cl)ccc4Cl)cc3)[C@@H]1C2 | 251 | 0.64 | 5010 | Active | 
CCOc1ccc(-n2c([C@@H](C)N(Cc3cccnc3)C(=O)Cc3ccc(F)c(C(F)(F)F)c3)nc3ncccc3c2=O)cc1 | 10 | 0 |  |  | 
CC1(C)[C@H]2CC=C(C[N+](C)(C)Cc3ccc(-c4cccc(Cl)c4)c(Cl)c3)[C@@H]1C2 | 501 | 0.03 |  |  | 
CC1(C)[C@H]2CC(C[N+](C)(C)Cc3ccc(-c4ccccc4I)cc3)=C[C@@H]1C2 | 200 | 1.05 | 1580 |  | 
CC1(C)[C@H]2CC(C[N+](C)(C)Cc3ccc(-c4cccc(Cl)c4)cc3)=C[C@@H]1C2 | 501 | 0.07 |  |  | 
CC1(C)[C@H]2CC[C@@H](C[N+](C)(C)Cc3ccc(-c4ccccc4I)cc3)[C@@H]1C2 | 100 | 0.83 | 1260 |  | 
Cc1cccc(C)c1-c1ccc(C[N+](C)(C)CC2=CC[C@H]3C[C@@H]2C3(C)C)cc1 | 1000 | 0.19 | 7940 |  | 

Further lines, results first:

Ki [1] [nM] | Ratio [2] | EC50 [3] [nM] | Activity [4] | Activity [5] | Structure (SMILES)
2000 | 0.07 |  |  |  | CC1(C)[C@H]2CC=C(C[N+](C)(C)Cc3ccc(-c4ccccc4O)cc3)[C@@H]1C2
200 | 0.08 |  |  |  | CC1(C)[C@H]2CC=C(C[N+](C)(C)Cc3ccc(-c4cccc(Br)c4)cc3)[C@@H]1C2
251 | 0.05 |  | inactive |  | CC1(C)[C@H]2CC=C(C[N+](C)(C)Cc3ccc(-c4cccc(Cl)c4)cc3)[C@@H]1C2
316 | 0.05 |  |  |  | CC1(C)[C@@H]2CC=C(C[N+](C)(C)Cc3ccc(-c4cccc(Cl)c4)cc3)[C@H]1C2
631 | 0.11 |  |  |  | CC1(C)[C@H]2CC=C(C[N+](C)(C)Cc3ccc(-c4ccccc4)cc3)[C@@H]1C2
50.1 | 0.98 | 631 |  |  | CC1(C)[C@@H]2CC=C(C[N+](C)(C)Cc3ccc(-c4ccccc4I)cc3)[C@H]1C2
63.1 | 0.95 | 794 |  |  | CC1(C)[C@H]2CC=C(C[N+](C)(C)Cc3ccc(-c4ccccc4Br)cc3)[C@@H]1C2
158 | 0.2 | 1260 |  |  | Cc1ccccc1-c1ccc(C[N+](C)(C)CC2=CC[C@H]3C[C@@H]2C3(C)C)cc1
63.1 | 0.99 | 1000 | Active | inactive | CC1(C)[C@H]2CC=C(C[N+](C)(C)Cc3ccc(-c4ccccc4I)cc3)[C@@H]1C2
100 | 0.73 | 1580 |  | inactive | CC1(C)[C@H]2CC=C(C[N+](C)(C)Cc3ccc(-c4ccccc4Cl)cc3)[C@@H]1C2
